Source: PubChem
The list is not random: actives were taken first. Their share in the collection is about 2.2%.
Wee1 degr inh = blocks degradation of human Wee1 kinase; AID 1321; HeLa Luc-Wee1K328M stability, luciferase luminescence; 100% = proteasome inhibitor MG132 effect; reporter increase, % at 5 µM; P30291; hit rate 1.2% among 220,000;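 active = activation above the mean of all tested compounds plus 3 SD, set per screening run, cut at about 8.8% in these data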;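 also: cells exposed to compound for 20 h before luminescence read; 0% = DMSO alone and 100% = MG132 at 30 µM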
Target sequence (P30291 whole entry K328M): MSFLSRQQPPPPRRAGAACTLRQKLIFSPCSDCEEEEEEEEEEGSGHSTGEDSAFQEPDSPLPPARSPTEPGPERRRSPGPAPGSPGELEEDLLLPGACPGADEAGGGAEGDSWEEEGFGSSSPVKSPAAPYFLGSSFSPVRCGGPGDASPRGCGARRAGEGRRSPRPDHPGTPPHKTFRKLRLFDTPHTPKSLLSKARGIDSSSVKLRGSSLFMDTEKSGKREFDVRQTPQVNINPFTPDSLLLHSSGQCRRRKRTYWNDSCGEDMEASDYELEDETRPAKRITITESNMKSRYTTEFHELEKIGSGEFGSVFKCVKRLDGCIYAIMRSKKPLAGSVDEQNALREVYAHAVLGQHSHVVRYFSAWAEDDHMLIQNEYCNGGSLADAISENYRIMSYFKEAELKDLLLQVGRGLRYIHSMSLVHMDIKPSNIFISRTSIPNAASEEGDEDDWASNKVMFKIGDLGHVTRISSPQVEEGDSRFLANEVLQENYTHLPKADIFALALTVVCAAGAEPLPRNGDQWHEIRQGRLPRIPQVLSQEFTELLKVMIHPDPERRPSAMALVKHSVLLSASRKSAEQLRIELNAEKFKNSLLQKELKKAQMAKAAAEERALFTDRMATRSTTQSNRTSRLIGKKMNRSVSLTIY
PKD1 kinase inh = inhibitors of human PKD1 kinase; Q15139; PKD1 kinase fluorescence polarization assay; inhibition, % (concentration not given with the values); hit rate 0.056% among 200,000; AID 797; in the data active = inhibition above about 50%
FLuc inh counter = Photinus pyralis luciferase inhibition counter-screen; ATPLite firefly luciferase biochemical luminescence, 10 min; hit rate 1.5% among 200,000; inhibition, % at 10 µM; P08659;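 active = inhibition above about 50% when tested at 10 µM, limit read from the data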
C8 TRAIL sens = caspase-8 TRAIL sensitization; NB7+C8 cells + TRAIL, ATPlite viability luminescence; inhibition (viability loss, TRAIL sensitization), % at 10 µM; hit rate 1% among 360,000;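 active = compounds causing at least 50% loss of cell viability in the single-dose screen, relative to plate controls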
FLuc stim CS = affects firefly luciferase, flagging false hits in luciferase stimulation screens; P08659; ATPlite luciferase biochemical, luminescence, 10 min; 0 = ATP-free wells, 1 = DMSO control; activation factor at 10 µM; 200,000 tested, under 10 active; AID 1027;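 active = luciferase activation factor, scaled between plate controls, of at least 2 with compound at 10 µM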
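Material: luciferase plus luciferin reagent, cell-free. Medium: PBS buffer for ATP. Also added: ATP substrate, dispensed from a 10.24 µM working solution in PBS. Doses: test compounds dosed from 2 mM stocks in 100% DMSO. Incubation: 10 min post-reagent at room temperature. Technique: light output (luminescence). Read-out basis: luminescence gain marking luciferase activators.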
PPC-1+TRAIL kill = kills PPC-1 cancer cells in the presence of TRAIL | PPC-1 cells + TRAIL, ATPLite viability luminescence | cell killing (% activity), % at 4 µM or 5 µM | hit rate 0.41% among 220,000;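 active = cell killing above 50% in the first pass at 4 µM, then a duplicate retest at 5 µM averaging 50% or more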;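 also: plate controls were cells with TRAIL plus DMSO for no effect and medium-only wells lacking cells for full effect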
PPC1 cytotox = kills PPC-1 cells | cytotoxicity, % at 5 µM | AID 1447 | shares compounds with PPC-1+TRAIL kill | hit rate 50% among 1,200 | PPC-1 viability, ATPlite luminescence, overnight;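 active = reconfirmed compounds whose average cytotoxicity reaches 50% or more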;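 also: 0% = DMSO-treated cells and 100% = wells holding medium but no cells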
* hit, by the source's call; . = no result given.

SMILES | Wee1 degr inh | PKD1 kinase inh | FLuc inh counter | C8 TRAIL sens | FLuc stim CS | PPC-1+TRAIL kill | PPC1 cytotox
COc1ccc(/C=C\c2nc(=O)c3ccccc3o2)cc1 | 0.6 | -7.2 | 93.3* | 60.6* | 0.1 | 60.0* | 56.6*
CCn1c(SCC(=O)Nc2ccc(N3CCOCC3)cc2)nnc1-c1ccncc1 | . | . | . | 9.8 | . | . | .
O=C(N/N=C/c1cccs1)c1cc(-c2ccncc2)nc2ccccc12 | 2.9 | -7.3 | -0.2 | -25.0 | 1 | -9.7 | .
CC(=Nc1ccc(C)cc1C)c1sc2ccccc2c1O | 5.6 | -7.7 | 84.8* | 65.1* | 0.2 | 31.6 | 27.2
CC(=Nc1ccccc1)C1=C(O)C(CC(C)C)NC1=O (stereo not given) | . | . | . | -10.8 | . | . | .
COC(=O)CCSCC(=O)N1N=C(c2ccc(OC)cc2)CC1c1cccc(OC)c1OC (stereo not given) | -3.0 | -2.8 | -1.9 | 0.1 | 1 | 6.0 | .
S=C(NCc1ccccc1)N1CCN(C2CCCCC2)CC1 | -0.8 | . | . | 11.8 | . | 7.8 | .
COCCCNc1ccn2nc(-c3cccc(Cl)c3)cc2n1 | . | . | . | 18.7 | . | . | .
Cc1cc(C)n(-c2ccc(C(=O)Nc3ccccc3N3CCOCC3)cc2)n1 | 7.5 | 9.6 | -7.5 | 5.7 | 1.1 | 7.3 | .
Cn1c2ccc(Cl)cc2c2nc3ccccc3nc21 | 0.7 | -9.3 | -3.8 | 5.6 | 1 | 6.3 | 21.1
O=C(O)CSc1nnc(NC(=O)c2ccc3c(c2)OCO3)s1 | -1.6 | -1.9 | 91.3* | 73.9* | 0.1 | 65.7* | 67.1*
Cc1ccc2nc(-c3ccccc3)cn2c1 | -5.6 | -15.1 | 95.7* | 90.3* | 0 | 90.3* | 88.5*
O=[N+]([O-])c1ccc(S(=O)(=O)Nc2ccc(-c3ccc(N4CCOCC4)nn3)cc2)cc1 | . | . | . | 10.7 | . | . | .
CC1(C)Cc2nc3sc(C(=O)NCCO)c(N)c3cc2CO1 | -1.6 | -10.0 | 14.7 | -3.7 | 0.9 | 8.0 | 7.7
Cc1nn(-c2ccccc2)c(C)c1/C=N\N1CCN(c2ccc(Cl)cc2)CC1 | -2.2 | -17.4 | -3.8 | 9.9 | 1 | 0.7 | 3.2
Cc1ccc(N2C(=O)Nc3ccccc3C2(O)C(=O)N2CCN(c3ccccn3)CC2)cc1C (stereo not given) | -0.1 | 10.1 | 10.3 | 17.7 | 0.9 | 10.8 | 4.6
COc1ccc(Nc2nnc(SCC(=O)NC3CCCC3)s2)cc1 | . | . | . | 17.8 | . | . | .
N#C/C(=C/c1ccc(N2CCCCC2)o1)C(=O)Nc1ccc(Cl)cc1 | 0.2 | -2.0 | 31.1 | 22.6 | 0.7 | 6.9 | .
O=C(c1cc(S(=O)(=O)N2CCOCC2)c(Cl)cc1Cl)N1CCN(S(=O)(=O)c2cccc(F)c2)CC1 | . | . | . | 3.8 | . | . | .
CC(C)(C)c1ccc(-c2noc(CCC(=O)N3CCOCC3)n2)cc1 | -1.1 | 4.3 | 82.6* | 64.3* | 0.2 | 44.7 | 37.1
COc1ccc2nc(Nc3ccccc3OC)sc2c1 | -0.8 | -1.6 | 87.1* | 69.0* | 0.1 | 60.6* | 57.1*
CC(OC(=O)CCc1nc2ccccc2[nH]c1=O)C(=O)c1ccccc1 (stereo not given) | 2.6 | -3.0 | -5.1 | -1.2 | 1.1 | 4.3 | .
O=C(/C=C/c1ccccc1Cl)c1ccc[nH]1 | -2.8 | 8.7 | 48.5 | 11.4 | 0.5 | 25.5 | .
O=C(NCc1ccccn1)C(=O)N/N=C/c1ccc2c(c1)OCO2 | 0.8 | 6.0 | 6.1 | 1.3 | 0.9 | 3.6 | 9.2
N/C(=N\OC(=O)c1ccccc1Cl)c1ccccn1 | 1.1 | -5.2 | 93.0* | 79.0* | 0.1 | 65.8* | 70.2*
COC(=O)c1ccc(NC(=O)CN(C)S(=O)(=O)c2ccc(OC)c(C)c2)cc1 | -4.1 | -0.8 | -0.7 | -8.3 | 1 | -9.6 | -1.8
COc1cc(/C=C(/C(=O)c2cccs2)c2nc3ccccc3[nH]2)ccc1O | 0.3 | -6.4 | 35.3 | 25.2 | 0.6 | 17.6 | 13.9
CCOC(=O)c1c(Nc2ccccc2N)cc(C)nc1C | 7.5 | 4.4 | -8.1 | 0.0 | 1.1 | -4.2 | -26.4
CC(C)(C)C(=O)Nc1ccc(-c2cn3ccsc3n2)cc1 | 0.8 | -11.1 | 95.6* | 89.7* | 0 | 90.7* | 90.4*
